# Compounds with a hit are over-represented: about 2.5% of the library has one in this group of screens.
# PG9 binder: PG9 antibody binding by small molecule | TR-FRET gp120-PG9 antibody binding | inhibition, % at 6.7 µM | actives 0.43% (n = 360,000); in the data active = inhibition above about 8.5%
# MC4R barr agon: agonists of human melanocortin 4 receptor (MC4R) beta-arrestin; U2OS MC4R beta-arrestin complementation, luminescence; percent of melanotan II response, DMSO zero; actives 0.98% (n = 360,000); P32245; activation, % at 8.9 µM;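 active = activation above a per-plate cutoff, the mean activation of sample wells on that plate plus 3 SD, cut at about 8% in these data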
# MC4R antagonist: human MC4R antagonism in cAMP assay; P32245; inhibition, % at 6.5 µM; AID 540295; MC4R-expressing cells, MTII-stimulated cAMP, LANCE TR-FRET; actives 0.48% (n = 360,000);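 active = inhibition above its plate's cutoff, the mean of tested wells on that plate plus 3 SD, cut at about 29% in these data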;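 also: 0% = Melanotan II alone and 100% = Melanotan II plus saturating MCL0020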
#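 Test system: U2OS cells stably expressing human melanocortin 4 receptor (MC4R); also added: Melanotan II challenge; compound: 6.5 µM single dose; timing: 30-min compound preincubation, 1-h Melanotan II challenge, 1-h detection, room temperature; signal: Eu-cAMP/anti-cAMP TR-FRET, emission 671 nm; repeats: one well per compound, no replicates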
# Rev-erbA mod: modulates human Rev-erb alpha binding to DNA; P20393; Rev-erbα–FITC-DNA binding, fluorescence polarization, 90 min; activity, % at 10 µM; actives 0.79% (n = 370,000); AID 1259318;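 active = activity above about 14%, limit read from the data; passing the limit was not always enough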;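 also: 0% = DMSO wells with 35 nM protein and 100% = DMSO wells with 750 nM protein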
# NTR1 agonist: activates human neurotensin receptor 1 | activation, % at 20 µM | actives 0.17% (n = 330,000) | P30989 | NTR1-U2OS beta-arrestin-GFP spot imaging, agonist mode | AID 493036;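 active = activation at or above 40% of the spot to cytoplasm intensity ratio, with at least 20 cells analyzed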;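 also: 0% = DMSO without peptide and 100% = 100 nM NTR1 peptide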
# Target sequence (P30989 whole entry, looked up): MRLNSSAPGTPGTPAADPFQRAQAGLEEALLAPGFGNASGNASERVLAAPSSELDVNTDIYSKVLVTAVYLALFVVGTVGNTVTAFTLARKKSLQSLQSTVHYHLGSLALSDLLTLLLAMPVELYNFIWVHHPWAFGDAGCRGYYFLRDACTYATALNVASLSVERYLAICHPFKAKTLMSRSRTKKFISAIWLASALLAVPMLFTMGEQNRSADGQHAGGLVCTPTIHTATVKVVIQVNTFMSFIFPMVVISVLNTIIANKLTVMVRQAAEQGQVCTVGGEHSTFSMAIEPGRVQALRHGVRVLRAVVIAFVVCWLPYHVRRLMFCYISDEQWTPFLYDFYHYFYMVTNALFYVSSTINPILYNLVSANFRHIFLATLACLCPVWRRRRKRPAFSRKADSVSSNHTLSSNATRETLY
# Rev-erbA confirm: confirmation of modulators of human Rev-erb alpha DNA binding; shares compounds with Rev-erbA mod; activation, % at 25 µM; Rev-erb alpha FITC-DNA binding, fluorescence polarization, 90 min; actives 61% (n = 3,000);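 active = activation at or above a set limit, or at least 3 SD above the negative control mean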;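 also: 0% = 35 nM protein with DMSO and 100% = 750 nM protein high control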
# RORg counter: affects RORgamma DNA binding in a Rev-erb alpha counter-screen. shares compounds with Rev-erbA mod. purified RORgamma protein-FITC-DNA binding, fluorescence polarization. IC50, µM. actives 8% (n = 910);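 active = Compounds whose fitted half-maximal concentration for disrupting protein-DNA binding is below 10 micromolar; the record names Rev-erb in its text, so the target is in doubt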
# Numbers without * were called inactive; i = inactive; . = no result given.
SMILES,PG9 binder,MC4R barr agon,MC4R antagonist,Rev-erbA mod,NTR1 agonist,Rev-erbA confirm,others
Cc1cccc(-c2nnc3sc(-c4ccccc4)nn23)c1,-1,1,-6,82*,12,135*,
COc1ccccc1Oc1ccc2c(c1)C(=O)N(c1ccc(Br)c3cccnc13)C2=O,1,-2,6,39*,0,22*,
CCc1nnc(NC(=O)c2oc3ccc(Br)cc3c2C)s1,2,1,-2,42*,3,40*,RORg counter=>40
CCc1cc2cc(C)cc(C)c2nc1SCC(=O)Nc1cc(C)on1,0,-2,10,10,3,.,
COCc1cc(N2CCNC[C@H]2C)ccc1N1C[C@@H](C)O[C@@H](C)C1,-1,.,.,0,.,.,
Oc1c(C=Nc2cccc3cccnc23)sc2ccccc12,-6,.,.,26*,-4,36*,RORg counter=>40
OC[C@@H](O)[C@H](O)[C@@H](O)[C@H](O)CO,.,.,.,-4,.,.,
C[C@H]1[C@@H](OC(=O)N2CCOCC2)CC[C@@]23CCCN2C(=O)CCC[C@@H]13,.,.,.,2,.,.,
CC(=O)c1ccc(N2CCN(S(=O)(=O)c3cc(-c4cc(C)no4)ccc3C(C)C)CC2)cc1,1,-4,10,26*,0,22*,
COc1cc(N=Nc2ccc(C)cc2S(N)(=O)=O)c(C)cc1N,0,-2,2,25*,.,21*,
Cn1c(C(=O)NCc2cccs2)cc2c(=O)n(C)c3ccccc3c21,-1,1,3,33*,8,18*,
Fc1ccc(-n2c(-c3cccs3)nc3nc4ccccc4nc32)cc1,1,0,5,75*,5,59*,RORg counter=>40
CCN(CC)c1ccc(/C=C(\C#N)C(=O)c2ccc(Br)cc2)cc1,-3,-3,3,59*,.,70*,RORg counter=>40
CCc1nc2c(c(SC)nn2-c2ccccc2)c(N)c1C(=O)OC,-2,-1,-16,26*,1,7,
C=CCNC(=O)Nc1ccc2c(c1)[C@]1(CC(=O)N(CC(C)C)C1c1ccccc1)C(=O)N2C (stereo partly drawn),.,.,.,1,.,.,
Cc1nnc(SCC(=O)N2CC(=O)Nc3ccccc32)s1,-2,0,3,1,0,.,
COc1ccc(NC(=O)c2cc(-c3cc(OC)c(OC)c(OC)c3)nc3ccccc23)cc1OC,-1,2,16,-1,6,.,
Cc1cc(C)c2c(n1)nn1c(N3CCN(c4ccccc4)CC3)cc(C)nc21,7,8,-2,40*,9,26*,
Cc1nn(C)c2ncc(C(=O)c3cc(F)ccc3O)cc12,-1,2,13,6,3,.,
Cc1ccccc1CN1CCCCC(NC(=O)Nc2ccccc2)C1=O (stereo not drawn),.,.,.,-1,.,.,
CCC1CCc2c(sc(NC(=O)c3cccnc3)c2C(N)=O)C1 (stereo not drawn),1,-1,6,27*,3,6,
COC(=O)c1cc2c(c3c4cc(F)ccc4n(S(=O)(=O)c4ccc(C)cc4)c13)C(=O)N(Cc1ccccc1)C2,-1,.,.,2,.,.,
CCC(C)NC(=O)Cc1c(OC)ccc2cc(Br)ccc12 (stereo not drawn),8,4,15,23*,0,40*,RORg counter=>40
CCSc1nc(N)c(C#N)c(-c2ccccc2Cl)c1C#N,-1,1,-4,25*,3,22*,
CC(=O)c1cccc(NC(=O)c2cccc(NC(=O)c3ccco3)c2)c1,1,-1,16,45*,0,99*,RORg counter=5.7*
SMILES,PG9 binder,MC4R barr agon,MC4R antagonist,Rev-erbA mod,NTR1 agonist,Rev-erbA confirm,others
c1ccc(-c2cnn3c(-c4ccccc4)c(-c4ccccc4)nc3n2)cc1,0,0,-2,123*,.,8,
C[C@@H]1CN(c2ccc(N3CCN(C(=O)OC(C)(C)C)C[C@@H]3C)cc2C#N)C[C@H](C)O1,0,.,.,-1,.,.,
Cc1ccc(Cl)cc1N1CCN(Cc2nc3c(c(=O)[nH]c(=O)n3C)n2Cc2ccccc2F)CC1,-3,1,-1,29*,31,19*,
COc1ccc(-c2c(C#N)c(SCC(=O)Nc3ccccc3)nc3c2CCCC3)cc1,-5,0,6,45*,-2,29*,
COc1cc(-c2cc(C(=O)Nc3cccc(S(=O)(=O)N(C)C)c3)c3ccccc3n2)cc(OC)c1OC,0,-2,7,15*,1,-9,
CCc1cc2ccc(OC)cc2nc1SCC(=O)Nc1cc(C)on1,1,4,6,75*,22,57*,RORg counter=>40
CCN(C[C@H]1[C@@H](c2ccc(C3=CCCC3)cc2)[C@H](CO)N1Cc1ccccn1)S(=O)(=O)c1ccccc1[N+](=O)[O-],.,.,.,4,.,.,
COc1ccc(/C=C(\C#N)C(=O)OCC(=O)NCc2ccccc2)cc1,-2,-1,8,4,1,.,
COc1ccc(-c2cc(C(=O)Nc3ccc4c(c3)OCO4)no2)cc1OC,2,6,14,-18,0,.,
Cc1ccc(CNC(=O)c2nnn(CC(=O)Nc3cc(C)cc(C)c3)c2N)cc1,0,-1,-7,24*,2,21*,
COc1ccc(CCNC(=O)Cn2c(=O)n(-c3ccc(F)cc3F)c(=O)c3sccc32)cc1OC,0,0,12,2,1,.,
Cc1[nH]c2ccccc2c1C(=O)CSc1nc2ccccc2[nH]1,0,2,0,3,6,.,
O=C(NCCc1ccccc1Cl)[C@@H]1CCCN1C(=O)[C@@H](NC(=O)N1CCOCC1)C1CCCCC1,0,.,.,5,.,.,
CCCOc1ccc(F)cc1-c1cc(C(=O)Nc2ccccc2)[nH]n1,1,3,2,21*,.,-7,
O=C(CCl)c1ccc2c(c1)CCN2C(=O)C1CC1,.,.,.,.,3,.,
c1ccc(-c2nc3ccccc3c3nc4ccccc4n23)cc1,0,-1,-1,22*,12,-2,
O=c1c2c3c(sc2nc(NCCO)n1Cc1ccco1)CCCCC3,0,-3,6,0,4,.,
O=C(CSc1nnc(-c2ccccc2)n1-c1ccccc1)NN=C/C=C\c1ccccc1[N+](=O)[O-],.,.,.,-6,.,.,
CC1(Cc2cc(Cl)ccc2C(F)(F)F)C(=O)Nc2ccc(OC(F)(F)F)cc21 (stereo not drawn),.,2,15,.,.,.,

# Screening data deposited in PubChem by several laboratories.
